Assay outcomes: PubChem, several laboratories
ABCB6 inh 2 – human ABCB6 transporter inhibition | fluorescence ratio to DMSO, % at 10 µM | 360,000 tested, 0.19% active | AID 602162 | K562-ABCB6 porphyrin accumulation, flow cytometry, 1 h; active compounds read low;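 active = fluorescence ratio to DMSO below 75%, the collection mean minus 3 SD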;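 note: signal is porphyrin accumulated inside mitochondria; 100% equals median channel fluorescence of DMSO control wells; lower ratio means ABCB6 inhibition with less porphyrin fluorescence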
Arrestin-AP2 inh – human beta-arrestin and AP2 interaction inhibition | AID 504490 | 340,000 tested, 0.31% active | FITC-arrestin peptide / GST-AP2 beads, flow cytometry; AP2 beta2 appendage carries R879A mutation | inhibition, % at 10 µM;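 active = inhibition above a set limit, near 3 SD of compounds lacking own fluorescence, cut at about 54% in these data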;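 note: plate controls were DMSO wells for no effect and 5 µM unlabelled arrestin peptide for full effect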
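System: GST-AP2 R879A bound to glutathione beads, E. coli-expressed. Also added: 50 nM FITC-arrestin peptide. Schedule: compound with beads 12 min RT, then probe 1 h RT. Signal: bead flow cytometry, FITC channel. Read-out basis: percent response.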
iPSC survival up – increases survival of single human iPS cells. hiPSC single-cell survival, ATPlite luminescence; 100% = ROCK inhibitor wells, 0% = DMSO. survival enhancement, % at 20 µM. 360,000 tested, 0.044% active; in the data active = survival enhancement above about 18%;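 note: cells exposed to compounds for 16 hours before the ATP read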
PG9 Ab binder – PG9 antibody binding by small molecule; TR-FRET gp120-PG9 antibody binding; inhibition, % at 6.7 µM; 360,000 tested, 0.43% active; in the data active = inhibition above about 8.5%
Arr-AP2 CP1 – inhibitors of human beta-arrestin and AP2 interaction; shares compounds with Arrestin-AP2 inh; GST-AP2 beads, FITC arrestin peptide binding, flow cytometry; GST-fused beta2-adaptin appendage, R879A mutant; inhibition, % at 10 µM; 1,300 tested, 2% active;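 active = inhibition above a set limit, roughly 3 SD of non-fluorescent compound noise, cut at about 38% in these data; inactive = inhibition at or below that limit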;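 note: loss of bead fluorescence from 50 nM FITC arrestin peptide bound to appendage; 0% = negative control wells and 100% = excess unlabelled arrestin peptide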
GST GSH counter – disrupts GST binding to glutathione beads, arrestin-AP2 artifact; shares compounds with Arrestin-AP2 inh; GST-fluorescein binding to GSH beads, fluorescence, counter-screen; inhibition, % at 10 µM; 1,300 tested, 2% active;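 active = inhibition above 50%, about 3 SD of the inhibition seen with non-fluorescent compounds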;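 note: fluorescein maleimide labelled GST captured on 4 micron glutathione beads; higher means more loss of bead fluorescence from quenching or blocked binding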
The depositor's hits bear a star; . = no result given. An excerpt weighted towards active compounds, which were near 0.89% of everything screened.

SMILES	ABCB6 inh 2	Arrestin-AP2 inh	iPSC survival up	PG9 Ab binder	Arr-AP2 CP1	GST GSH counter
CN(C(=O)COC(=O)c1cc(-c2ccc(Cl)s2)nc2ccccc12)C1CCS(=O)(=O)C1 (stereo not given)	91	64*	-1	-1	13	-2
CCc1cc2c(nc1CC)CCCN2S(=O)(=O)c1ccc(C)cc1	.	.	.	-1	.	.
CC1CC(C)CN(C(=O)COC(=O)c2nccnc2N)C1 (stereo not given)	91	63*	0	0	14	1
CC/C(=N\N=C1\SC(C)C(=O)N1Cc1ccco1)c1ccccc1 (stereo not given)	97	59*	-1	0	5	-7
CCC(=O)Nc1cccc(-c2cc3ccccc3oc2=O)c1	98	5	0	1	.	.
Cc1cccc(C)c1NC(=O)CN(C)C(=O)c1cccc(NS(=O)(=O)c2ccccc2)c1	101	59*	1	2	-11	-1
COC(=O)[C@]12C[C@H](CC(=O)NCCCN3CCCC3=O)C(=O)N(Cc3ccc4c(c3)OCO4)C1=C[C@H](COCc1ccccc1)O[C@@H]2C	.	.	.	0	.	.
Cc1ccc2[nH]c3c(=O)n(N)c(C)nc3c2c1	94	-14	1	1	.	.
COc1cccc(-c2ccc3c(c2)[C@@H]2C[C@H]4[C@@H](CN2CC3)[C@H](C)ON4C)c1	.	.	.	-1	.	.
COC(=O)c1cc2c(c3c4cc(OC)ccc4n(C(=O)c4ccccc4)c13)C(=O)N(Cc1ccco1)C2	.	.	.	-1	.	.
CCc1ccc(Nc2nc3ccccc3c(=O)s2)cc1	100	-3	-1	-2	.	.
O=C(c1ccnc(Cl)c1)N1CCCC(N2CCN(c3ccccc3F)CC2)C1 (stereo not given)	95	63*	0	0	2	-3
CN(C)c1ccc(NC(=O)COC(=O)Cn2nnc3ccccc32)cc1	101	61*	0	-7	-5	-9
C1CCN(c2nc(N3CCCCC3)nc(N3CCNCC3)n2)CC1	105	101*	-2	0	1	-1
CCCn1c(SCC(=O)N2CCCCC2)nnc1C(C)C	99	56*	-2	-2	-5	-1
Cc1cccc(C(C)C)c1NC(=O)CSc1cccc[n+]1[O-]	91	6	-4	1	.	.
COc1ccc(NC(=O)COC(=O)Cn2nnc3ccccc32)cc1	95	27	-2	3	.	.
CCOC(=O)CSC1=N/C(=C\c2cccnc2)C(=O)N1c1ccc(OC)cc1	105	105*	6	1	2	-4
Cc1ccc(NC(=O)c2nccnc2C(=O)O)cc1C	89	-1	0	1	.	.
O=C(Nc1cccc(Cl)c1)Nc1cnccn1	100	-4	1	0	-2	2
CCCSc1ccc([C@@H]2[C@@H]3C(=O)N(C)C(=O)[C@@H]3[C@]3(C(=O)OC)CCCN23)cc1OC	100	60*	-2	.	-5	-7
CC(C)C[C@H](NC(=O)c1ccc(Cl)cc1Cl)C(=O)N1CCC[C@H]1C(=O)NCc1ccccc1	.	.	.	-2	.	.
CC(=O)Nc1ccc(S(=O)(=O)NCC2CCN(C(=O)C(=O)c3cc4ccccc4o3)CC2)cc1	.	.	.	-1	.	.
CSc1cccc(NC(=S)N(Cc2ccc(C)cc2)Cc2ccccn2)c1	96	54*	2	1	-8	-9
CCOC(=O)N1CCN(C(=O)C[C@H]2C[C@@]3(C(=O)OC)C(=C[C@H](COCc4ccccc4)O[C@@H]3C)N(CCC3=CCCCC3)C2=O)CC1	.	.	.	1	.	.
COC(=O)C1=C(C)N(Cc2cccc(C(F)(F)F)c2)C(=NCc2cc(OC)c(OC)c(OC)c2)NC1c1cccc(C(F)(F)F)c1 (stereo not given)	.	.	.	0	.	.
Nc1ncnc(N)c1NC(=O)c1ccccc1	.	.	.	-1	.	.
COC(=O)Cc1ccc(NC(=O)c2ccc(Br)o2)cc1	103	-1	1	1	.	.
CCCN1C(=O)c2n[nH]c(C)c2C1c1ccc2c(c1)OCO2 (stereo not given)	.	.	.	0	.	.
